Laboratory results taken from ChEMBL document CHEMBL3864175, “Sulfonamides as Selective NaV1.7 Inhibitors: Optimizing Potency and Pharmacokinetics to Enable in Vivo Target Engagement” (ACS Med Chem Lett, 2016).

Experiments:
[1] = molecular target: Sodium channel protein type 5 subunit alpha (Homo sapiens, UniProt Q14524); assay: Inhibition of human Nav1.5 expressed in HEK293 cells assessed as inhibition of sodium current at holding potential of -125 mV measured for 3 to 5 mins by whole cell voltage clamp method; type: cell-based
[2] = Intrinsic clearance in rat liver microsomes at 1 uM measured after 40 mins in presence of NADPH by LC-MS/MS analysis; type: ADME; conditions: read-out: CLH
Outline: (§1)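 Clearance measured in rat or human liver microsomes. Test compound at 1 μM, microsomal protein at 250 μg/mL.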

[3] = Apparent permeability in MDCK cells; type: ADME, cell-based, Canis lupus familiaris; conditions: dog
Outline: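 Apparent permeability measured in parental MDCK cells.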

[4] = Clearance in rat at 0.5 mg/kg, iv by LC-MS/MS analysis; type: ADME, organism-based; conditions: in vivo
Outline: (§2)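 Male rats, n = 2 per group, dosed intravenously at 0.5 mg/kg as a solution in 100% DMSO. Unbound clearance is derived from total clearance.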

[5] = Stability in bile duct cannulated Sprague-Dawley rat assessed as parent compound level in bile at 6.67 mg/kg, iv administered through catheter measured after 2 and 4 hrs post dose by LC-MS/MS analysis; type: ADME, organism-based; conditions: in vivo
[6] = Drug metabolism in bile duct cannulated Sprague-Dawley rat urine assessed as metabolite formation at 6.67 mg/kg, iv administered through catheter measured after 2 and 4 hrs post dose by LC-MS/MS analysis; type: ADME, organism-based; conditions: in vivo
[7] = molecular target: Sodium channel protein type 9 subunit alpha (Homo sapiens, UniProt Q15858); assay: Inhibition of human Nav1.7 expressed in HEK293 cells assessed as inhibition of sodium current at holding potential of -125 mV measured for 3 to 5 mins by whole cell voltage clamp method; type: cell-based
[8] = Intrinsic clearance in human liver microsomes at 1 uM measured after 40 mins in presence of NADPH by LC-MS/MS analysis; type: ADME; conditions: read-out: CLH; outline: as §1
[9] = Fraction unbound in rat plasma at 5 uM measured after 45 mins by LC-MS/MS analysis; type: ADME, cell-free
[10] = Unbound clearance in rat at 0.5 mg/kg, iv by LC-MS/MS analysis; type: ADME, organism-based; conditions: in vivo; outline: as §2
[11] = Dissociation constant, pKa of the compound at pH 1.7 to 11.2 by capillary electrophoresis method; type: physicochemical
Outline: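 pKa values calculated from capillary electrophoresis data collected over pH 1.7 to 11.2.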

[12] = Selectivity index, ratio of IC50 for human Nav1.5 expressed in HEK293 cells to IC50 for human Nav 1.7 expressed in HEK293 cells
[13] = Apparent permeability in MDCK cells assessed as drug recovery; type: ADME, cell-based, Canis lupus familiaris; conditions: dog, read-out: Drug recovery

Chain of Sodium channel protein type 5 subunit alpha (Q14524 whole entry): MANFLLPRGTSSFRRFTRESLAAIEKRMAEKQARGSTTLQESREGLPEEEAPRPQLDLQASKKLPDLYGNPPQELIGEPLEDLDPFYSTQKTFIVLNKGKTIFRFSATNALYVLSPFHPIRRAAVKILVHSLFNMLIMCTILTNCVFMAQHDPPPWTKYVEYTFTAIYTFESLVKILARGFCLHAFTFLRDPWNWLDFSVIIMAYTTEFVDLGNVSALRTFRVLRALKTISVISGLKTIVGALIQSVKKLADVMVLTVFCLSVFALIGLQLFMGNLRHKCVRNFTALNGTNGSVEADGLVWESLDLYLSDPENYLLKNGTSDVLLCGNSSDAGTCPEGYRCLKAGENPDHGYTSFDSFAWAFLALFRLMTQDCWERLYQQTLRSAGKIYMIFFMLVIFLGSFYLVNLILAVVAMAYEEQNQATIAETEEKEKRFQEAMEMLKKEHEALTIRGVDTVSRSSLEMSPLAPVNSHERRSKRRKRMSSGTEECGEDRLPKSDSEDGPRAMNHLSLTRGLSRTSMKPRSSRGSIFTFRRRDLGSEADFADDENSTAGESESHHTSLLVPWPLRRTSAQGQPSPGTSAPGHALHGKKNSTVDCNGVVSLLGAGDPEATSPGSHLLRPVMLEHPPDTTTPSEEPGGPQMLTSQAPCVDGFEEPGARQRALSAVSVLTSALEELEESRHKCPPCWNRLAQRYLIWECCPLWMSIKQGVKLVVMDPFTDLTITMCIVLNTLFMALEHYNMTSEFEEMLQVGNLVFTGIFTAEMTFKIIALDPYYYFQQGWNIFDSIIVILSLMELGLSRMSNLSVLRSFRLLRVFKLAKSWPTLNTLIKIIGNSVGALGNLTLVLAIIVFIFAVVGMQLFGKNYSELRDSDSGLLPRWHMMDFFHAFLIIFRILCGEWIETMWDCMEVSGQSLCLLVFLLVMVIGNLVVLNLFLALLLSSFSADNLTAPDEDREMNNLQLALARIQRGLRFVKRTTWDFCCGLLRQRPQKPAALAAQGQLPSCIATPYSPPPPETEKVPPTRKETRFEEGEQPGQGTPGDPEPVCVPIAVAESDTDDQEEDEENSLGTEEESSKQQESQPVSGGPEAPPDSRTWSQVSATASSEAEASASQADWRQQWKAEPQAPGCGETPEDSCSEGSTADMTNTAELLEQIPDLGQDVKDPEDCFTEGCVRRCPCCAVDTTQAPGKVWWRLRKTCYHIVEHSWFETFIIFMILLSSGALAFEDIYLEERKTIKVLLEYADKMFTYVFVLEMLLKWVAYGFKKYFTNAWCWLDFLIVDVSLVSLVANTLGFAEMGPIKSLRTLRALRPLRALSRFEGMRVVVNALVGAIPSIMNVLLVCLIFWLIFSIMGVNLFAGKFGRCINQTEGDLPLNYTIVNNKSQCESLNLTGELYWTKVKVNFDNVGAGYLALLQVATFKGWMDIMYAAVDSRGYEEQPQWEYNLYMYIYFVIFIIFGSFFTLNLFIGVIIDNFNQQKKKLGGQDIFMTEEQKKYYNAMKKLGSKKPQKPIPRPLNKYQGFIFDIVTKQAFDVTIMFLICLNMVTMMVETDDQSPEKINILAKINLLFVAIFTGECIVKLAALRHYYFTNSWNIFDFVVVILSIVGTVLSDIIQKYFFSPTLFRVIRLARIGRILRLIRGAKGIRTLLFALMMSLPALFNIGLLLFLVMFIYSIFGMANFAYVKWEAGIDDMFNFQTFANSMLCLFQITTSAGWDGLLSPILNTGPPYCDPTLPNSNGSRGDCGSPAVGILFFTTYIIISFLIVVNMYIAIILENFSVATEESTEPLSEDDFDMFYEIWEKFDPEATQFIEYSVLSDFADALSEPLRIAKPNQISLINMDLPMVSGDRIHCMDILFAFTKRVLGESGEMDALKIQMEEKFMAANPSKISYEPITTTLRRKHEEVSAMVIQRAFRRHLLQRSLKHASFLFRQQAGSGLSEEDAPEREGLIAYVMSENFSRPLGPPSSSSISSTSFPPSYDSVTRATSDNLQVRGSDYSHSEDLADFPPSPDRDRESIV
Chain of Sodium channel protein type 9 subunit alpha (Q15858 whole entry): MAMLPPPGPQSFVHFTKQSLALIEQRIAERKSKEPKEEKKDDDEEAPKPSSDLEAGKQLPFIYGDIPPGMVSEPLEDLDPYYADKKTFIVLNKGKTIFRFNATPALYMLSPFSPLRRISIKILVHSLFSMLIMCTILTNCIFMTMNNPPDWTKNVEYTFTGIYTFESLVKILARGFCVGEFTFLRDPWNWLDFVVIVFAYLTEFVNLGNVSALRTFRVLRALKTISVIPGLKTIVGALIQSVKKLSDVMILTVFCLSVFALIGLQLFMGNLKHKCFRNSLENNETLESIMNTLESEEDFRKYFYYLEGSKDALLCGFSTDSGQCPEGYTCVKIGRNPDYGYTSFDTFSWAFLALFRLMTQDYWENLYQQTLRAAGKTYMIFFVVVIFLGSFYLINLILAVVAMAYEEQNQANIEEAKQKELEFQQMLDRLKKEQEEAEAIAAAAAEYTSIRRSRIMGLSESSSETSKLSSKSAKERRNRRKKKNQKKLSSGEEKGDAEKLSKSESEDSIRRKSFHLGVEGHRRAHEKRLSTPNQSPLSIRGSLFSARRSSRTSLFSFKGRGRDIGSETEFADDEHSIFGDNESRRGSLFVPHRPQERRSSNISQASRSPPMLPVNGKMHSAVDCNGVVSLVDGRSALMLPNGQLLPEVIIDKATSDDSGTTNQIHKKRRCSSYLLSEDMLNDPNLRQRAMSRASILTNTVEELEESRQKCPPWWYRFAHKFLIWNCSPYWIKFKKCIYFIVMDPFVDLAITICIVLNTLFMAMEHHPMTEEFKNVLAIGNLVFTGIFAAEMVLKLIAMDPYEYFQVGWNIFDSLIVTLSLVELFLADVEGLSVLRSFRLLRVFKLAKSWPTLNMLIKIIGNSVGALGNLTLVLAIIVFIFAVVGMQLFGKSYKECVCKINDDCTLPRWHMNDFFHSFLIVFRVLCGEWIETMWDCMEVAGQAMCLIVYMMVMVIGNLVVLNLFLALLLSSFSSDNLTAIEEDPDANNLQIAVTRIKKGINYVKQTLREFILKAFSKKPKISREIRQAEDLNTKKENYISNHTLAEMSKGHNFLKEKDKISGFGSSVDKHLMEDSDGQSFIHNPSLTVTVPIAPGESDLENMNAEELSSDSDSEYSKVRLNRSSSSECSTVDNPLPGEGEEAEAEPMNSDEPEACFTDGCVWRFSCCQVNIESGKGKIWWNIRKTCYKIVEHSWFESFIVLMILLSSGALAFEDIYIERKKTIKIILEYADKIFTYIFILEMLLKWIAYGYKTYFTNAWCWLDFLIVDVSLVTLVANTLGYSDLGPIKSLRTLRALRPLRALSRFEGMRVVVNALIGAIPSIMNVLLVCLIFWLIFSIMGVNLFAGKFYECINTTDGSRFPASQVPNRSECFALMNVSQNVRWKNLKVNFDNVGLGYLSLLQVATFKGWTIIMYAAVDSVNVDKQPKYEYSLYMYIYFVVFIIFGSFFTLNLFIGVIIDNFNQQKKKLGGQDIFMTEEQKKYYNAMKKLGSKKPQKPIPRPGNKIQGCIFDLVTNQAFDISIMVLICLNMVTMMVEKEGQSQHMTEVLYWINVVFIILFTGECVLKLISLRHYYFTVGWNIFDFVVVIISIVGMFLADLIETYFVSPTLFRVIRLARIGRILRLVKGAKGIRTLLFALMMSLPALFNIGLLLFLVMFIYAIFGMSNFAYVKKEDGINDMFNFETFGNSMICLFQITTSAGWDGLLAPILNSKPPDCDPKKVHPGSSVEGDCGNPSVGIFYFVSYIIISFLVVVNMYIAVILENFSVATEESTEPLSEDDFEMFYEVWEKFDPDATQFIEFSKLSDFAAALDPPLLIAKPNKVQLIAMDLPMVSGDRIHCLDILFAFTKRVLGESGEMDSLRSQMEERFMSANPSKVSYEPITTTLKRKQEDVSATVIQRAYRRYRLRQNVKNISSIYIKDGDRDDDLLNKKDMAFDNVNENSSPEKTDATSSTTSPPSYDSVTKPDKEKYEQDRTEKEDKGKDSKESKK

Row | microsomal CLint at 1 µM [2] | Papp [3] | clearance [4] | Stability [5] | Drug metabolism [6] | IC50 [7] | microsomal CLint at 1 µM [8] | fraction unbound at 0.75 h, 5 µM [9] | CL free [10] | pKa [11] | recovery [13] | SMILES | IC50 [1] | Ratio IC50 [12]
1 | 39 µL/min/mg | < 1 ×10⁻⁶ cm/s | 65 mL/min/kg | – | – | – | – | – | – | – | – | N#Cc1cc(S(=O)(=O)Nc2ncns2)ccc1Oc1ccc(C(F)(F)F)cc1-c1cn[nH]c1 | > 30000 nM | –
2 | – | – | – | Stable | Metabolite_Notdetected | – | – | – | – | – | – | Cn1nccc1-c1cc(Cl)ccc1-c1cn(C)c2cc(S(=O)(=O)Nc3ncns3)ccc12 | – | –
3 | – | 12 ×10⁻⁶ cm/s | – | – | – | – | – | – | – | – | – | COc1cc(C(F)(F)F)ccc1-c1nccc2cc(S(=O)(=O)Nc3nccs3)cnc12 | > 30000 nM | –
4 | < 14 µL/min/mg | 27 ×10⁻⁶ cm/s | – | – | – | 510 nM | < 14 µL/min/mg | 0.003 | – | – | – | COc1cc(C(F)(F)F)ccc1-c1cccc2cc(S(=O)(=O)Nc3ccncn3)ccc12 | > 30000 nM | –
5 | 37 µL/min/mg | 28 ×10⁻⁶ cm/s | – | – | – | > 30000 nM | 46 µL/min/mg | – | – | – | – | COc1cc(C(F)(F)F)ccc1-c1cccc2cc(S(=O)(=O)Nc3cncs3)ccc12 | – | –
6 | 52 µL/min/mg | 12 ×10⁻⁶ cm/s | 0.817 mL/min/kg | – | – | 590 nM | 25 µL/min/mg | 0.001 | 817 mL/min/kg | 6.7 | – | COc1cc(C(F)(F)F)ccc1-c1cccc2cc(S(=O)(=O)Nc3nccs3)ccc12 | 21000 nM | –
7 | – | 36 ×10⁻⁶ cm/s | 18.3 mL/min/kg | – | – | – | – | 0.014 | 1350 mL/min/kg | – | – | COc1cc(C(F)(F)F)ccc1-c1cnnc2cc(S(=O)(=O)Nc3nccs3)ccc12 | – | –
8 | 18 µL/min/mg | 17 ×10⁻⁶ cm/s | 86.7 mL/min/kg | – | – | 51 nM | 15 µL/min/mg | 0.001 | – | 3.7 | – | COc1cc(C(F)(F)F)ccc1-c1cccc2cc(S(=O)(=O)Nc3ncns3)ccc12 | – | –
9 | 19 µL/min/mg | 1.3 ×10⁻⁶ cm/s | 68.3 mL/min/kg | – | – | 120 nM | – | – | – | – | – | Cn1nccc1-c1cc(C(F)(F)F)ccc1-c1cn(C)c2cc(S(=O)(=O)Nc3ncns3)ccc12 | > 30000 nM | >200
10 | < 14 µL/min/mg | > 5 ×10⁻⁶ cm/s | 4 mL/min/kg | – | – | 160 nM | < 14 µL/min/mg | 0.003 | 1330 mL/min/kg | 3.6 | < 50% | O=S(=O)(Nc1ncns1)c1ccc2c(-c3ccc(C(F)(F)F)cc3Br)cccc2c1 | 21000 nM | –
11 | 25 µL/min/mg | 9.5 ×10⁻⁶ cm/s | – | – | – | > 30000 nM | 16 µL/min/mg | – | – | – | – | COc1cc(C(F)(F)F)ccc1-c1cccc2cc(S(=O)(=O)Nc3ccccn3)ccc12 | – | –
12 | < 14 µL/min/mg | > 5 ×10⁻⁶ cm/s | – | – | – | 48 nM | 15 µL/min/mg | 0.001 | – | 3.6 | < 50% | Cc1cc(C(F)(F)F)ccc1-c1cccc2cc(S(=O)(=O)Nc3ncns3)ccc12 | – | –
13 | 21 µL/min/mg | < 2 ×10⁻⁶ cm/s | 158 mL/min/kg | – | – | – | – | – | – | – | – | Cn1nccc1-c1cc(C(F)(F)F)ccc1-c1cccc2cc(S(=O)(=O)Nc3ncns3)ccc12 | – | –
14 | < 14 µL/min/mg | 27 ×10⁻⁶ cm/s | – | – | – | 1400 nM | < 14 µL/min/mg | – | – | 7.2 | – | COc1cc(C(F)(F)F)ccc1-c1cccc2cc(S(=O)(=O)Nc3cscn3)ccc12 | 21000 nM | –
15 | – | 34 ×10⁻⁶ cm/s | 3 mL/min/kg | – | – | – | – | 0.012 | 250 mL/min/kg | – | – | COc1cc(C(F)(F)F)ccc1-c1nccc2cc(S(=O)(=O)Nc3nccs3)ccc12 | > 30000 nM | –
16 | < 14 µL/min/mg | 1.3 ×10⁻⁶ cm/s | 90 mL/min/kg | – | – | 37 nM | < 14 µL/min/mg | 0.1 | – | 3.6 | – | O=S(=O)(Nc1ncns1)c1ccc2c(-c3ccc(C(F)(F)F)cc3C3=CCNCC3)cccc2c1 | > 30000 nM | –
17 | < 14 µL/min/mg | 36 ×10⁻⁶ cm/s | – | – | – | 1500 nM | 17 µL/min/mg | – | – | – | – | COc1cc(C(F)(F)F)ccc1-c1cccc2cc(S(=O)(=O)Nc3ncccn3)ccc12 | > 30000 nM | –
18 | – | 3.2 ×10⁻⁶ cm/s | 40 mL/min/kg | – | – | – | – | 0.013 | 2670 mL/min/kg | – | – | COc1cc(C(F)(F)F)ccc1-c1n[nH]c(=O)c2cc(S(=O)(=O)Nc3nccs3)ccc12 | – | –
19 | 18 µL/min/mg | < 2 ×10⁻⁶ cm/s | – | – | – | – | 25 µL/min/mg | 0.001 | – | 3.6 | – | O=S(=O)(Nc1ncns1)c1ccc2c(-c3ccc(C(F)(F)F)cc3O)cccc2c1 | – | –
